From PubChem BioAssay
TRPC6 inhibitor: blocks the mouse TRPC6 cation channel | HEK293-TRPC6, membrane potential dye, ACh-evoked depolarization; hits give low values | Q61143 | B-score at 10 µM | 1.1% of 310,000 active;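 active = B-score under library mean minus 3 SD, initial fluorescence not abnormally high, positive integrated signal ratio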;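 note: B-score derived from integrated fluorescence ratio over the kinetic read; more negative B-score means stronger inhibition of depolarization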
TRPC4 PAM: allosteric potentiators of mouse TRPC4 channel. Q9QUQ5. HEK293 TRPC4beta/mu-opioid, DAMGO EC20, Fluo-4 Ca2+ flux; hits give high values. B-score at 10 µM. 0.42% of 310,000 active. AID 2227;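 active = B-score of calcium response area above 5 SD of library B-scores, with initial fluorescence ratio within 5 SD of library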
Target sequence (Q9QUQ5 whole entry, looked up): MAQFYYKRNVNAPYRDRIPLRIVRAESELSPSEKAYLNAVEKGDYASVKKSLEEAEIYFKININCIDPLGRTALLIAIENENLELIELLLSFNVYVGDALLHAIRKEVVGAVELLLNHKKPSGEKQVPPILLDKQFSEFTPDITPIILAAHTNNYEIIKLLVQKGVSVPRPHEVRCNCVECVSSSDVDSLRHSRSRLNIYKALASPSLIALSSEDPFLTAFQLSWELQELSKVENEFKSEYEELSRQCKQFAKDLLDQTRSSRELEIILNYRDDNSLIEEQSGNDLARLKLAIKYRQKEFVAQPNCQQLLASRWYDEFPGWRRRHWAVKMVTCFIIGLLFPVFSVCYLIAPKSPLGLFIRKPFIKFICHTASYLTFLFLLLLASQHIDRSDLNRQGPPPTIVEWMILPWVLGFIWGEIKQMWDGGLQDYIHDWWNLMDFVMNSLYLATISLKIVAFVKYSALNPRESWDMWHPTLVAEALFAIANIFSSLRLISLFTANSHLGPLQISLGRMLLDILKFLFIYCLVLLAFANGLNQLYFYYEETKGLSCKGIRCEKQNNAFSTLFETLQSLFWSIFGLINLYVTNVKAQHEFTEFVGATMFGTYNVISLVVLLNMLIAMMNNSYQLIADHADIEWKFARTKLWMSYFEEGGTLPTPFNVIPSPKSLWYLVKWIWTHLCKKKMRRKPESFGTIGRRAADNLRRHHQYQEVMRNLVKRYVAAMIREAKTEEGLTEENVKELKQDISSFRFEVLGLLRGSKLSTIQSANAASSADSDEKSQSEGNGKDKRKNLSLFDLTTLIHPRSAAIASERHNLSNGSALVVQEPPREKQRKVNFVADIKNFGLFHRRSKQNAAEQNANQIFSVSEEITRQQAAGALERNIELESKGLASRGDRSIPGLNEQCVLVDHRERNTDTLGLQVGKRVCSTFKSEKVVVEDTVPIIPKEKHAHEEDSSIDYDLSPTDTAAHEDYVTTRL
TRPC6 activator: mouse TRPC6 channel activation; Q61143; HEK293-TRPC6 membrane potential dye fluorescence; hits give high values; B-score at 10 µM; 0.13% of 310,000 active;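 active = B-score of the integrated fluorescence ratio above library mean plus 3 SD, and starting fluorescence ratio within library mean plus 5 SD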;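 note: higher score means more depolarization so channel activation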
TRPC4 agonist: activators of mouse TRPC4 channel. Q9QUQ5. HEK293 TRPC4beta/mu-opioid, Fluo4 calcium fluorescence; hits give high values. B-score at 10 µM. 0.49% of 310,000 active. AID 2237;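 active = B-score above 5 SD of library B-scores, and initial fluorescence ratio not above library mean plus 5 SD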;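 note: positive B-score marks a calcium rise read as TRPC4 activation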
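Incubation: 45 min room-temperature Fluo4 loading, 110 s read / System: HEK293 cells stably co-expressing mouse TRPC4beta and mu-opioid receptor / Signal: Fluo4 fluorescence, kinetic / Control set: buffer (low) and maximal DAMGO (high) / Measure: integrated baseline-normalised fluorescence ratio, converted to per-well B score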
TRPC4 block: TRPC4 (mouse) channel inhibition. B-score at 10 µM. 0.39% of 300,000 active. Q9QUQ5. HEK293 TRPC4beta/mu-opioid, DAMGO-evoked Fluo4 calcium flux; hits give low values;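 active = B-score over 3 SD under the library average, no early fluorescence shift, positive overall ratio signal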
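Assay system – HEK293 line stably carrying TRPC4beta and mu-opioid receptor · Doses – single dose · Detection – Fluo4 calcium-dye fluorescence, kinetic read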
TRPC4 spec 2: second selectivity test of TRPC6 inhibitors: effect on mouse TRPC4 | shares compounds with TRPC6 inhibitor | HEK293 TRPC4/MOR, membrane potential dye fluorescence; channel activated by saturating DAMGO dose | inhibition, % at 10 µM | 42% of 920 active | AID 2776;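 active = compounds whose fluorescence signal differed from control wells by over 3 SD, either direction, in both duplicate plates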
TRPC4 spec: mouse TRPC4 off-target activity of TRPC6 inhibitors. shares compounds with TRPC6 inhibitor. HEK293 TRPC4/mu-opioid, membrane potential fluorescence. activity change, negative = inhibition, % at 10 µM. 61% of 920 active;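 active = rise or fall in signal beyond 3 SD of buffer-only wells in both replicate plates, either sign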;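 note: integrated kinetic ratio of fluorescence range over baseline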
HEK293 MPD ctr 2-1: parental HEK293 nonspecific activity of TRPC6 inhibitors, second screen; shares compounds with TRPC6 inhibitor; parental HEK293 membrane potential dye fluorescence; maximal acetylcholine challenge after compound addition; signal change vs control, % at 10 µM; 31% of 920 active; AID 2779;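 active = membrane potential signal moving either way by over 3 SD of the maximum-effect control, in both duplicate plates, meaning non-specific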
HEK293 MPD ctr-1: counter-screen for TRPC6 inhibitors: effect in parental HEK293 cells; membrane potential signal change, % at 10 µM; shares compounds with TRPC6 inhibitor; 60% of 920 active; parental HEK293 membrane potential dye fluorescence;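 active = membrane potential signal shifting up or down by more than 3 SD of buffer-only wells, on both duplicate plates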
HEK293 MPD ctr-2: checks TRPC6 modulator effects in parental HEK293 cells; shares compounds with TRPC6 inhibitor; membrane potential dye fluorescence; membrane potential signal change, % at 10 µM; 51% of 2,400 active; AID 488924;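 active = membrane potential signal moves up or down beyond 5 SD from buffer-only wells, on both duplicate plates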
HEK293 MPD ctr 2-2: second counter-screen for TRPC6 modulators: effect in parental HEK293 cells; shares compounds with TRPC6 inhibitor; membrane potential dye fluorescence; after compound, maximal acetylcholine stimulation; inhibition, % at 10 µM; 14% of 2,400 active;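 active = membrane potential signal drops by more than 5 SD from the mean control signal, in both duplicate plates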
TRPC4/MOR mod: tests whether TRPC6 modulators also affect mouse TRPC4 | percent change from control (negative = decrease, positive = increase), % at 10 µM | HEK293 TRPC4/mu-opioid, membrane potential fluorescence | 69% of 2,400 active | AID 488927 | shares compounds with TRPC6 inhibitor;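 active = membrane potential signal moved up or down beyond 5 SD of buffer control wells, in both duplicate plates, actives on both sides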
TRPC4 ctr inh 2: mouse TRPC4 off-target activity of TRPC6 modulators, second screen; HEK293 TRPC4/mu-opioid, membrane potential dye fluorescence; stimulated with maximal-effect DAMGO; shares compounds with TRPC6 inhibitor; 55% of 2,400 active; AID 488928; inhibition, % at 10 µM;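 active = drop in membrane potential signal beyond 5 SD of the control wells in both duplicate plates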;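 note: TRPC4 counter screen for TRPC6 hits run under conditions tuned for TRPC6 not TRPC4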
TRPC6 inh conf: mouse TRPC6 inhibitor confirmation. shares compounds with TRPC6 inhibitor. HEK293-TRPC6, membrane potential dye, ACh-evoked depolarization. inhibition, % at 10 µM. 43% of 3,300 active. AID 488960;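 active = fluorescence ratio falls more than 5 SD below the full-stimulation control mean, in both duplicate runs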;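 note: integrated fluorescence ratio of peak minus minimum over baseline after agonist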
TRPC6 act conf: confirmation of mouse TRPC6 activators. shares compounds with TRPC6 inhibitor. HEK293-TRPC6 membrane potential dye fluorescence, FDSS. activation, % at 10 µM. 11% of 2,800 active;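 active = ratio signal rise beyond 5 SD above unstimulated control wells' mean, seen in both duplicate runs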
A number is an active result; . = inactive; / = no result shown. Sampled rows, rich in hits. Any-hit rate of the full collection: about 2.3%.

SMILES	TRPC6 inhibitor	TRPC4 PAM	TRPC6 activator	TRPC4 agonist	TRPC4 block	HEK293 MPD ctr-2	HEK293 MPD ctr 2-2	TRPC4/MOR mod	TRPC4 ctr inh 2	TRPC6 inh conf	TRPC6 act conf	others
COC(=O)C1=CO[C@@H](C)[C@@H]2CN3CC[C@@]4(C(=O)Nc5ccccc54)[C@@H]3C[C@H]12	.	.	.	.	.	/	/	/	/	/	/
O=C1NC(=O)N(c2ccc(F)cc2)C(=O)/C1=C/c1ccsc1	-5.49	.	.	.	.	.	.	.	.	.	/
CCCCn1c(N)c(C(=O)NCCN2CCOCC2)c2nc3ccccc3nc21	.	.	.	.	.	/	/	/	/	/	/
CN(C)c1cc(N)c2c(n1)CCC2 (tested in a mixture with another compound)	-6.39	.	.	.	.	-271.0%	.	-39.5%	40.5%	.	.
CC(C)CCOP(N)(=O)Oc1ccccc1Cl (centres undefined)	.	.	.	.	.	/	/	/	/	/	/
CCOC(=O)c1c(N)n(CCN2CCCCC2)c2nc3ccccc3nc12	-5.87	.	.	.	.	-135.0%	.	-28.0%	56.0%	56.5%	.
CCOC(=O)C1CCN(C=C2C(=O)N(C)C(=S)N(C)C2=O)CC1	-9.72	.	.	.	.	/	/	/	/	.	.	TRPC4 spec 2=.;TRPC4 spec=.;HEK293 MPD ctr 2-1=.;HEK293 MPD ctr-1=.
CCN1C[C@]2(OC(=O)c3ccccc3NC(C)=O)CCC(OC)C34C5C[C@H]6C(OC)[C@]5(O)[C@](O)(C[C@@H]6OC)C(C[C@@H]32)[C@H]14 (some centres undefined)	.	.	.	.	.	/	/	/	/	/	/
Cc1[nH]n(-c2ccccc2)c(=O)c1C(c1ccc([N+](=O)[O-])cc1)c1c(C)[nH]n(-c2ccccc2)c1=O	-5.9	.	.	.	.	.	.	.	37.5%	42.5%	.
CC(C)CCn1c(=O)c(C(=O)NCc2ccco2)c(O)c2ccccc21	.	.	.	.	.	/	/	/	/	/	/
Cc1cc(C)nc(/N=C(\N)c2c(O)[nH]c(=O)[nH]c2=O)n1	.	.	.	.	.	/	/	/	/	/	/
OCCNc1c2c(nc3ccccc13)CCCC2	-6.7	.	.	.	.	/	/	/	/	.	.	TRPC4 spec 2=.;TRPC4 spec=-23%;HEK293 MPD ctr 2-1=.;HEK293 MPD ctr-1=-362%
CC(Cc1ccccc1Sc1ccc(O)cc1)N(C)C (centres undefined)	-6.6	.	.	.	.	/	/	/	/	.	.	TRPC4 spec 2=41%;TRPC4 spec=43%;HEK293 MPD ctr 2-1=.;HEK293 MPD ctr-1=4.2%
N[C@@H](Cc1ccccc1)C(=O)N1C[C@H]2C[C@@H](C1)c1cccc(=O)n1C2	.	.	.	.	.	/	/	/	/	/	/
CNc1ccc2nc3ccccc3[n+](C)c2c1	-12	.	.	.	.	-84%	162%	-48%	52%	86%	.
C/C(=N\N1CCCCCC1)c1c(O)n(C)c(=O)n(C)c1=O	.	.	.	.	.	/	/	/	/	/	/
Cc1cc(C)c(-n2c(O)c(/C=N/N3CCCCC3c3cccnc3)c(=O)[nH]c2=O)c(C)c1 (centres undefined)	.	.	.	.	.	/	/	/	/	/	/
CCCCCSc1cc(O)c(C(CNC)C(C)C)cc1OC (centres undefined)	.	.	.	.	.	/	/	/	/	/	/
CC[N+](C)(CC)CCCOC(=O)C(O)(c1ccccc1)C1CCCCC1 (centres undefined)	-8.1	.	.	.	.	/	/	/	/	.	.	TRPC4 spec 2=.;TRPC4 spec=.;HEK293 MPD ctr 2-1=.;HEK293 MPD ctr-1=.
Cc1cc(O)c2c(c1)OC(C)(C)C1=C2CC(C)CC1 (centres undefined)	.	.	.	.	.	/	/	/	/	/	/
Cc1cc(OCC(=O)NCc2ccc(S(N)(=O)=O)cc2)c2c3c(c(=O)oc2c1)CCC3	.	.	.	.	.	/	/	/	/	/	/
CCOc1cccc(=NC2CCCCC2)c2c(C)n(C)c(C)c12	-7.5	.	.	.	.	/	/	/	/	.	.	TRPC4 spec 2=50.5%;TRPC4 spec=6.9%;HEK293 MPD ctr 2-1=-69.0%;HEK293 MPD ctr-1=.
Cc1cc(Cl)ccc1C(=O)C1CCCN(C2CCSCC2)C1 (centres undefined)	-5.76	.	.	.	.	174.0%	.	31.5%	.	.	/
Cc1[nH]c2ccccc2c1CCCNC1CCCCC1	-5.66	.	.	.	.	.	.	.	44.0%	.	.
CN1C(=O)/C(=C\c2ccc(N3CCCCC3)o2)C(=O)NC1=S	.	.	.	.	.	/	/	/	/	/	/
SMILES	TRPC6 inhibitor	TRPC4 PAM	TRPC6 activator	TRPC4 agonist	TRPC4 block	HEK293 MPD ctr-2	HEK293 MPD ctr 2-2	TRPC4/MOR mod	TRPC4 ctr inh 2	TRPC6 inh conf	TRPC6 act conf	others
CCOC(C(=O)OCCC[N+](C)(CC)CC)(c1ccccc1)c1ccccc1	.	.	.	.	.	/	/	/	/	/	/
Cc1ccc2cc(CNCCc3ccccc3C)c(=O)[nH]c2c1	-5.12	.	.	.	.	.	.	.	77.5%	45.5%	.
COc1ncccc1C(=O)NCC(CC(=O)O)c1ccccc1 (centres undefined)	.	.	.	.	.	/	/	/	/	/	/
Cc1cccc(CCNCc2cc3cccc(C)c3[nH]c2=O)c1	-10.1	.	.	.	.	/	/	/	/	102.4%	.	TRPC4 spec 2=15.0%;TRPC4 spec=-12.9%;HEK293 MPD ctr 2-1=25.0%;HEK293 MPD ctr-1=.
Cc1cccc(CN2CCCC(C(=O)c3ccc(C(F)(F)F)cc3)C2)n1 (centres undefined)	.	.	.	.	.	/	/	/	/	/	/
COc1cc2c(cc1OC)-c1c(OC)c(OC)cc3c1[C@H](C2)[N+](C)(C)CC3	-8.59	.	.	.	.	-404.5%	63.0%	-69.0%	63.5%	59.5%	.
O=C(COc1ccc(Cl)cc1)N(c1ccccc1Cl)C1CN2CCC1CC2 (centres undefined)	-5.3	.	.	.	.	132%	.	26%	52%	.	/
CC(C)Cc1nc(N2CCNCC2)c(C#N)c2c1CCC2	-10	.	.	.	.	/	/	/	/	72%	.	TRPC4 spec 2=34%;TRPC4 spec=6.0%;HEK293 MPD ctr 2-1=.;HEK293 MPD ctr-1=14%
CC1=[N+]([O-])C2(N)CCc3nonc3C2(O)C1 (centres undefined)	.	.	.	.	.	/	/	/	/	/	/
